Activity calls are given as the source filed them. The calls are words filed in the database; no cut-off is given here.
How the values were obtained:
AGS = assay: Cytotoxicity against human AGS cells after 48 hrs by calcein-AM assay; type: functional, cell-based
Procedure, shortened: (§1)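 Adherent lines were grown in DMEM with 10% heat-inactivated FBS, 2 mM glutamine, penicillin and streptomycin, seeded at 10^4 cells/well, and exposed to increasing concentrations for 48 h. DMSO stocks were diluted in medium, with final DMSO ≤1%. Calcein-AM (1 µM final) was added for 60 min, stopped on ice, and cells were washed twice with cold HBSS. Fluorescence was read at 485/535 nm to derive IC50.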

Jurkat [1] = assay: Cytotoxicity against human Jurkat cells after 24 hrs by PI staining based flow cytometry; type: functional, cell-based
Procedure, shortened: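 Jurkat cells (10^6) were exposed to increasing concentrations for 24 h, then stained with propidium iodide (10 µg/mL in PBS) for 1 min at room temperature. Membrane-compromised cells were counted immediately by flow cytometry with 488 nm excitation.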

HCT-116 = assay: Cytotoxicity against human HCT116 cells after 48 hrs by calcein-AM assay; type: functional, cell-based; conditions: HCT-116, 48 h; procedure, shortened: as §1
HeLa = assay: Cytotoxicity against human HeLa cells after 48 hrs by calcein-AM assay; type: functional, cell-based; procedure, shortened: as §1
[2] = Cytotoxicity against human 293T cells after 48 hrs by calcein-AM assay; type: cell-based; conditions: HEK-293T; procedure, shortened: as §1
A549 = assay: Cytotoxicity against human A549 cells after 48 hrs by calcein-AM assay; type: functional, cell-based; conditions: A549, 48 h; procedure, shortened: as §1
Jurkat [3] = assay: Cell cycle arrest in human Jurkat cells assessed as apoptotic cells at 25 uM after 24 hrs by flow cytometry; type: functional
Procedure, shortened: (§2)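 Jurkat cells in RPMI 1640 with 10% FBS, 2 mM glutamine and antibiotics, at 37 °C and 5% CO2, were treated for 24 h. Cells were fixed in 70% ethanol for 24 h at 4 °C, washed with PBS containing 4% glucose, and digested with RNase A (50 U/mL) plus PI staining for 1 h at RT. The subdiploid (sub-G0/G1) fraction was measured by flow cytometry.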

Jurkat [4] = assay: Cell cycle arrest in human Jurkat cells assessed as apoptotic cells at 10 uM after 24 hrs by flow cytometry; type: functional; procedure, shortened: as §2
Jurkat 5.1 (human) = assay: Inhibition of TNF-alpha-induced NF-kappaB activation in human Jurkat 5.1 cells by luciferase assay relative to control
Jurkat [5] = assay: Cell cycle arrest in human Jurkat cells assessed as increase in apoptotic cells after 24 hrs by flow cytometry; type: functional, cell-based; procedure, shortened: as §2

SMILES | IC50 (AGS) | IC50 (Jurkat [1]) | IC50 (HCT-116) | IC50 (HeLa) | IC50 [2] | IC50 (A549) | Activity (Jurkat [3]) | Activity (Jurkat [4]) | Activity (Jurkat 5.1 (human)) | Activity (Jurkat [5])
CCCCCCCCCCCCCCC1=C(OC)C(=O)C2=C(C1=O)S(=O)(=O)CCN2 | 45 µM | > 50 µM | 44.8 µM | 47.9 µM | 47.9 µM | 50.8 µM |  |  |  | 
COC1=C(C/C=C(\C)CCC=C(C)C)C(=O)C2=C(C1=O)S(=O)(=O)CCN2 [APLIDINONE A] |  | 44.5 µM |  |  |  |  |  |  |  | 
CCCCCCCCC1=C(OC)C(=O)C2=C(C1=O)S(=O)(=O)CCN2 | 7.2 µM | 20.7 µM | 14.1 µM | 24.8 µM | 8.7 µM | 13 µM | 45% | 26.5% | Active | 
CCC1=C(OC)C(=O)C2=C(C1=O)S(=O)(=O)CCN2 | > 50 µM | > 50 µM | > 50 µM | > 50 µM | 32.6 µM | > 50 µM | 9.6% |  |  | Active
CCC1=C(OC)C(=O)C2=C(NCCS2(=O)=O)C1=O |  | > 50 µM |  |  |  |  |  |  | inactive | Active
CCCCCCCCCCCCCCC1=C(OC)C(=O)C2=C(NCCS2(=O)=O)C1=O |  | > 50 µM |  |  |  |  |  |  |  | 
CCCCCCCCC1=C(OC)C(=O)C2=C(NCCS2(=O)=O)C1=O |  | > 50 µM |  |  |  |  |  |  |  | Active

Reference: ChEMBL document CHEMBL1158528, “Synthesis of structurally simplified analogues of aplidinone A, a pro-apoptotic marine thiazinoquinone” (Bioorg Med Chem, 2010)
